Activity calls are given as the source filed them. No cut-off for these calls is given here.
How the values were obtained:
Leishmania infantum = test: Induction of apoptosis in Leishmania infantum promastigotes at 400 uM after 24 hrs by AnnexinV-FITC/propidium iodide based FACS flow cytometry; type: functional
Summary of the method: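 L. infantum promastigotes exposed to 400 μM for 24 h, harvested, washed twice in PBS, resuspended at 1×10^6 cells/ml, stained with annexin V-FITC plus propidium iodide for 15 min at room temperature in the dark. Flow cytometry on at least 10,000 gated cells, read as percent of cells per quadrant. Untreated and H2O2-treated cells serve as controls. Representative of three independent trials.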

Leishmania donovani = test: Antiprotozoal activity against Leishmania donovani axenic amastigotes; type: functional, organism-based
[1] = Cytotoxicity against BALB/C mouse macrophages; type: cell-based; conditions: Macrophage
Trypanosoma cruzi = test: Antiprotozoal activity against intracellular Trypanosoma cruzi amastigotes in rat L6 cells; type: functional, organism-based
[2] = system: Trypanosoma brucei rhodesiense; test: Antiprotozoal activity against Trypanosoma brucei rhodesiense bloodstream forms; type: functional, organism-based
L6 = test: Cytotoxicity against rat L6 cells; type: cell-based
[3] = Inhibition of human topoisomerase 1B-mediated relaxation of supercoiled pSK DNA after 30 mins by ethidium bromide staining based agarose gel electrophoresis
Summary of the method: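 Plasmid DNA relaxation assay with the enzyme over 30 min at 37 °C, acid at 3.125–100 μM. Reactions stopped with 1% SDS plus proteinase K. Products resolved on agarose and stained with ethidium bromide, scoring supercoiled, nicked and relaxed topoisomer bands.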

[4] = molecular target: T1, DNA topoisomerase type IB small subunit (Leishmania major) (UniProt Q95Z89); test: Inhibition of Leishmania donovani topoisomerase 1B-mediated relaxation of supercoiled pSK DNA at 100 uM preincubated for 15 mins by ethidium bromide staining based agarose gel electrophoresis
T1 sequence (whole entry): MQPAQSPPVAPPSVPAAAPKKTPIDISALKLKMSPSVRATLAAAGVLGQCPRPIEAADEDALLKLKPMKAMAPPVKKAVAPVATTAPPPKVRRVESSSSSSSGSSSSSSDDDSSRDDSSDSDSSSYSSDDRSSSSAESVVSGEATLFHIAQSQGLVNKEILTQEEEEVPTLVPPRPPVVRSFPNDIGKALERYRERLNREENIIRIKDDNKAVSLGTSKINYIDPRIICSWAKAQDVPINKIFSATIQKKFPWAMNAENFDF
Summary of the method: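 LdTopIB pre-incubated 15 min at 4 °C with 100 µM compound, or with DMSO as control. […] Samples stopped with SDS, digested with proteinase K, phenol-chloroform extracted and resolved on ethidium bromide agarose gel.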

[5] = molecular target: T1, DNA topoisomerase type IB small subunit (Leishmania major); test: Inhibition of Leishmania donovani topoisomerase 1B-mediated relaxation of supercoiled pSK DNA at 100 uM after 4 mins by ethidium bromide staining based agarose gel electrophoresis
Summary of the method: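 Stopped with 1% SDS, then digested 1 h at 37°C with 1 mg/ml proteinase K. Extracted with phenol-chloroform and run on 1% agarose containing 40 µg/ml ethidium bromide.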

SMILES | IC50 (Leishmania donovani) | IC50 [1] | IC50 (Trypanosoma cruzi) | IC50 (L6) | EC50 [3] | also measured
CCCCCCCCCCCCCCCC#CC(=O)O | 11 µM | > 100 µM | 48.1 µM | 20 µM | 51.9 µM | Activity (Leishmania infantum): 1.98%; IC50 [2]: 64.5 µM
CCCCCCCCCCCC#CC(=O)O | 24.7 µM | > 100 µM | 62.4 µM | 40.9 µM | > 100 µM | Activity (Leishmania infantum): 1.75%; IC50 [2]: 255 µM
O=C(Cn1ccnc1[N+](=O)[O-])NCc1ccccc1 [BENZNIDAZOLE] | – | – | 1.47 µM | – | – | –
CCCCCCCCCCCCCCCC(=O)O [PALMITIC ACID] | – | – | – | 209 µM | – | –
COc1cc([C@@H]2c3cc4c(cc3[C@H](O)[C@H]3COC(=O)[C@H]23)OCO4)cc(OC)c1OC [PODOFILOX] | – | – | – | 0.02 µM | – | –
CCCCCCCCCCCCCCCCOP(=O)([O-])OCC[N+](C)(C)C [MILTEFOSINE] | 0.49 µM | – | – | – | – | –
CC[C@@]1(O)C(=O)OCc2c1cc1n(c2=O)Cc2cc3ccccc3nc2-1 [CAMPTOTHECIN] | – | 0.62 µM | – | – | 2 µM | inhibition [4]: Active; inhibition [5]: inactive
